MC4R antagonist = MC4R antagonists of cAMP signaling, primary screen, cell-based, TR-FRET, antagonist arm of biased-ligand search | Melanocortin receptor 4 (Homo sapiens), P32245 | inhibition, % at 6.5 µM | actives 0.48% (n = 360,000) | AID 540295, 2011 | MC4R-expressing cells, MTII-stimulated cAMP, LANCE TR-FRET;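 active means inhibition above its plate's cutoff, the mean of tested wells on that plate plus 3 SD, cut at about 29% in these data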
Target sequence (P32245 whole entry, looked up): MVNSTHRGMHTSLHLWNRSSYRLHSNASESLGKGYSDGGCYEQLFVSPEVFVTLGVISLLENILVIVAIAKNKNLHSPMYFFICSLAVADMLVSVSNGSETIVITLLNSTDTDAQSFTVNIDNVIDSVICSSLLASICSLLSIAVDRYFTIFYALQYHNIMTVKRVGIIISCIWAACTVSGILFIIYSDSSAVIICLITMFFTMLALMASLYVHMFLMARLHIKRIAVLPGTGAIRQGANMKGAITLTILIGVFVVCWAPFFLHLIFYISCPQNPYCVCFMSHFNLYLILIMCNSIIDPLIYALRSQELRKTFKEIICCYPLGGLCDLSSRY
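material = U2OS cells stably expressing human melanocortin 4 receptor (MC4R) | also added = Melanotan II challenge | dosing = single nominal compound dose of 6.5 µM | detection = TR-FRET with Eu-cAMP and labeled anti-cAMP, 671 nm | replication = singlicate | timing = compound 30 min, challenge 1 h, detection 1 h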
MC4R ag barr = MC4R agonists recruiting beta-arrestin, primary screen, cell-based, luminescence, agonist arm of biased-ligand search. Melanocortin receptor 4 (Homo sapiens), P32245. U2OS MC4R beta-arrestin complementation; percent of melanotan II response, DMSO zero. activation, % at 8.9 µM. actives 0.98% (n = 360,000);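 active means activation above a per-plate cutoff, the mean activation of sample wells on that plate plus 3 SD, cut at about 8% in these data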
MOR-DOR inv ag = inverse agonists of MOR-DOR heterodimerization, primary screen, cell-based, luminescence; cell-based MOR-DOR heterodimer luminescence, inverse agonism; actives 0.21% (n = 340,000); inhibition, % at 9.3 µM; Mu-type opioid receptor (Homo sapiens) + Delta-type opioid receptor (Homo sapiens), …; in the data active means inhibition above about 22%, passing the limit was not always enough
HTR5A ag ctr = HTR5A agonists in luminescence cell assay, primary screen, counter-screen for OPRM1-OPRD1 heterodimer agonist project, full-deck HTS; activation, % at 9.3 µM; 5-hydroxytryptamine receptor 5A (Homo sapiens), P47898; cell-based; actives 0.61% (n = 340,000); AID 504692, 2011; in the data active means activation mostly above about 9.5%, no sharp cut-off; inactive means mostly below about 7.6%
Target sequence (P47898 whole entry, looked up): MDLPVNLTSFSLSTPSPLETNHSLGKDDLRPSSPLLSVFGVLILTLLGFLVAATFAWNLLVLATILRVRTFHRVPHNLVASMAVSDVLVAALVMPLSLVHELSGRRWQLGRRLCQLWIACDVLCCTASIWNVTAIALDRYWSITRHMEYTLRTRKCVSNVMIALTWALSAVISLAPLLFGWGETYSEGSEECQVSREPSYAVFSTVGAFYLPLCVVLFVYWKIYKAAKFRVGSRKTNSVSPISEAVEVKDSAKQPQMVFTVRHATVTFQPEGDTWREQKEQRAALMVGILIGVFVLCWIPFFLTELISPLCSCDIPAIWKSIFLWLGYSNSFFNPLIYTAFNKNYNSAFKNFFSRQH
HTR5A inv ag = HTR5A inverse agonists in luminescence cell assay, primary screen, counter-screen for OPRM1-OPRD1 heterodimer inverse agonist project, full-deck HTS; 5-hydroxytryptamine receptor 5A (Homo sapiens), P47898; HTR5A cell line, inverse agonism; inhibition, % at 9.3 µM; actives 0.083% (n = 340,000); AID 504634, 2011; in the data active means inhibition mostly above about 23%, no sharp cut-off; inactive means mostly below about 18%
MOR-DOR ag = agonists of OPRM1-OPRD1 heterodimerization, primary screen, cell-based, luminescence; activation, % at 9.3 µM; Mu-type opioid receptor (Homo sapiens) + Delta-type opioid receptor (Homo sapiens), …; cells; actives 0.3% (n = 340,000); in the data active means activation above about 18%
U2OS cAMP counter = nonselective cAMP signaling inhibitors, parental cells, counter-screen for MC4R biased antagonist project, cell-based, TR-FRET, U2OS, forskolin, triplicate; shares compounds with MC4R antagonist; inhibition, % at 6.5 µM; AID 602193, 2012; LANCE TR-FRET; actives 26% (n = 1,600);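 active means mean inhibition over triplicates above the low-control well mean plus 3 SD, set per campaign, cut at about 13% in these data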;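 further: signal is single emission at 671 nm which falls as cellular cAMP rises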
MC4R antag conf = MC4R cAMP antagonists, retest, confirmation, cell-based, TR-FRET; shares compounds with MC4R antagonist; MC4R-expressing cells, MTII-stimulated cAMP; inhibition, % at 6.5 µM; actives 27% (n = 1,600); in the data active means inhibition above about 29%
Hits are given with their value; . = inactive; / = no result given. Compounds with a hit are over-represented: about 2.4% of the library has one in this group of screens.

SMILES | MC4R antagonist | MC4R ag barr | MOR-DOR inv ag | HTR5A ag ctr | HTR5A inv ag | MOR-DOR ag | U2OS cAMP counter | MC4R antag conf
Cc1cccn2c(CN3CCSCC3)c(C(=O)N3CCOCC3)nc12 | 29 | . | . | . | . | . | . | .
COc1ccc(N2CCN(C(=O)CSc3nnc(C4CC4)n3C3CC3)CC2)cc1 | . | . | / | / | / | / | / | /
Cc1ccsc1C1C(C#N)=C(N)Oc2n[nH]c(C)c21 (stereo unspecified) | 28.7 | . | . | . | . | . | . | .
CCC(C)(C)NC(=O)C1CCN(c2nc(OC)nc(OC)n2)CC1 | . | . | . | . | . | . | / | /
CC(C)(C)C1CCc2c(sc(NC(=O)C3CC=CCC3C(=O)O)c2C#N)C1 (stereo unspecified) | 29 | . | . | . | . | . | . | .
CCOc1nc(Nc2cc(Cl)ccc2OC)nc(OCC)n1 | . | . | . | . | . | . | / | /
CCOC(=O)c1sc(NC(=O)C2CC(=O)N(c3ccc(C)cc3)C2)nc1C (stereo unspecified) | . | . | . | . | . | . | / | /
CSCCC(NC(=O)c1ccc([N+](=O)[O-])cc1Cl)C(=O)OCC(=O)C12CC3CC(CC(C3)C1)C2 (stereo unspecified) | 33 | . | . | . | . | . | . | .
C/C(=N\OC(=O)c1ccc(Br)cc1)c1ccccn1 | . | . | . | . | . | . | / | /
Nc1ccc(-c2cnc[nH]2)cc1[N+](=O)[O-] | . | . | . | . | . | . | / | /
N#CCC(=O)Nc1ccc(C(=O)OCC(=O)N2CCN(C(=O)c3ccco3)CC2)cc1 | . | . | . | . | . | . | / | /
COc1ccc(COc2cc(-c3cccc(OC)c3)nc3ccc(NC(=O)c4cccnc4)cc23)cc1 | 33.1 | . | . | . | . | . | . | .
O=C(Nc1nccs1)c1c(O)c2c([nH]c1=O)CCCC2 | . | . | . | . | . | . | / | /
Cc1ccc(N2CCN(C(=O)c3cccc([N+](=O)[O-])c3)CC2)cc1Cl | 33 | . | . | . | . | . | . | .
Cc1ccc(S(=O)(=O)NCC(=O)NCC(=O)OCc2c(F)cccc2Cl)cc1 | 33 | . | . | . | . | . | 27 | 40
CC(C)Cc1ccc(-c2cc3nc(NCCc4ccc(S(N)(=O)=O)cc4)ccn3n2)cc1 | 29 | . | / | / | / | / | . | .
Cc1cc(C)nc(SCc2nnc(SCC(=O)O)n2-c2ccccc2)n1 | 31 | . | . | . | . | . | . | .
Cc1ccnc(NS(=O)(=O)c2ccc(NC(=O)Cc3ccccc3)cc2)n1 | . | . | . | . | . | . | / | /
Nc1ccccc1C(=O)NC1CCCNC1=O (stereo unspecified) | . | . | / | / | / | / | / | /
Cc1cc(=O)oc2cc(NC(=O)c3ccc(OC(F)F)cc3)ccc12 | . | . | . | . | . | . | / | /
O=C(COC(=O)[C@H](Cc1ccccc1)NC(=O)c1ccco1)NCc1ccccc1 | 29.3 | . | . | . | . | . | . | .
Cc1cc(Br)ccc1NC(=O)CNC(=O)Cn1ncc(Cl)c(Cl)c1=O | 47 | . | . | . | . | . | 29 | 53
COc1ccc(CNC(=O)CN2C(=O)CCSc3ccc(S(=O)(=O)N4CCCC4)cc32)cc1 | . | . | . | . | . | . | / | /
Cc1ccc(NC(=O)CN(C)C(=O)COC(=O)CCS(=O)(=O)c2ccc(C)cc2)cc1 | . | . | . | . | . | . | / | /
S=C(NC1CC1)NC1CCCc2ccccc21 (stereo unspecified) | 28 | . | . | . | . | . | . | .
SMILES | MC4R antagonist | MC4R ag barr | MOR-DOR inv ag | HTR5A ag ctr | HTR5A inv ag | MOR-DOR ag | U2OS cAMP counter | MC4R antag conf
CCCc1cc(=O)oc2cc(C)cc(OC(C)C(=O)NCCCn3ccnc3)c12 (stereo unspecified) | . | . | . | . | . | . | / | /
COc1ccc(S(=O)(=O)N[C@@H](C)C(=O)OCC(=O)Nc2cc3oc4ccccc4c3cc2OC)cc1 | 35 | . | . | . | . | . | 23 | 39
CC(=O)Oc1c(C(C)C)cc(N(C(C)=O)c2ccccc2)cc1C(C)C | 32.9 | . | . | . | . | . | . | .
CC(=O)Nc1ccc(NC(=O)CSc2nnc(-c3cccs3)n2C)cc1 | . | . | . | . | . | . | / | /
CO[C@H]1CC[C@@]2(C)[C@@H](CC[C@@H]3[C@@H]2CC[C@@]2(C)[C@H]3C[C@H](C(=O)N[C@@H](CCCN=C(N)N)C(=O)NCC(=O)N[C@@H](CC(=O)O)C(N)=O)O[C@]23CCCO3)C1 | . | . | . | . | . | . | / | /
CCN1CCN(C(=O)CN(c2ccc(F)cc2)S(=O)(=O)c2ccc(OC)c(OC)c2)CC1 | . | . | . | . | . | . | / | /
CCOc1ccc(C(=O)CCC(=O)NCC(=O)OCc2ccccc2)cc1OCC | 31.8 | . | . | . | . | . | . | .
COc1ccc(CCn2c(C)cc(C(=O)CCl)c2C)cc1OC | 29.9 | . | . | . | . | . | . | .
CCc1ccc(NC(=O)Cn2c3[n+](c4c(F)c(F)ccc42)CCCCC3)cc1 | . | . | / | / | / | / | / | /
CCOC(=O)c1cc(NC(=O)N2CCCc3ccccc32)c(C)nc1C | . | . | . | . | . | . | / | /
O=C1C2C3C=CC(C3)C2C(=O)N1/N=C/c1cn(Cc2ccccc2)c2ccccc12 (stereo unspecified) | . | . | . | . | . | . | / | /
CCOC(=O)c1ccc(N=c2sc(C(=O)OC)cc(=O)n2Cc2ccco2)cc1 | 32 | . | . | 14 | . | . | . | 36
CC(=O)Nc1nnc(SCc2ccc(F)cc2)s1 | . | . | . | . | . | . | / | /
Cc1ccc(S(=O)(=O)NCC(=O)OCC(=O)Nc2ccccc2OC(F)F)cc1 | 33 | . | . | . | . | . | 13 | 29
CCOc1ccc(C(C)NC(=O)C2CCC2)cc1 (stereo unspecified) | . | . | . | . | . | . | / | /
Cc1ccc(C)c(NC(=O)CSc2nnc(-c3ccncc3)o2)c1 | . | . | / | / | / | / | / | /
CCOC(=O)c1c(NC(=O)CCC(=O)O)sc2c1CC(C)(C)OC2 | 33 | . | . | . | . | . | . | .
CCC1=NN2C(=N)/C(=C\c3cccn3-c3ccc(C)cc3C)C(=O)N=C2S1 | 43.7 | . | . | . | . | . | . | .
Cc1ccc(-c2c(CC(=O)O)c(C)nc3sc4c(c23)CCCC4)cc1 | 29 | . | . | . | . | . | . | .
